Experimental data: ChEMBL document CHEMBL1150763, “Discovery of imidazo[1,5-c]imidazol-3-ones: weakly basic, orally active factor Xa inhibitors” (J Med Chem, 2008)

How the values were obtained:
Coagulation factor X = Coagulation factor X (Homo sapiens, UniProt P00742); experiment: Inhibition of human factor 10a
Plasma [1] = experiment: Anticoagulant potency in human plasma assessed as concentration required to double the time to clot formation by PT assay; assay type: functional
Summary of the method: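 Human normal plasma mixed with compound dilutions in DMSO (1.5 µL into 48.5 µL), preincubated 4 min at 37 °C, clotting started with thromboplastin and timed on an automatic coagulometer. Prolongation relative to DMSO; concentration doubling clotting time derived by least-squares regression; mean of duplicates.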

[2] = Basicity, pKa by titration method; assay type: physicochemical
physchem = conditions: buffer, pH 7.4
Plasma [3] = experiment: Anticoagulant potency in mouse plasma assessed as concentration required to double the time to clot formation by PT assay; assay type: functional
Plasma [4] = experiment: Anticoagulant activity in mouse plasma assessed as ratio of prothrombin time in drug to untreated control at 30 mg/kg, po; assay type: functional
Summary of the method: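 Male ICR mice (30-35 g), fasted >12 h, dosed orally at 30 mg/kg as suspension in 0.5% methylcellulose; vehicle controls. Citrated aortic blood drawn 1 h post-dose under pentobarbital anaesthesia, spun 1000g 10 min to platelet-poor plasma. PT on 50 µL plasma preincubated 4 min at 37 °C, started with thromboplastin; clotting time expressed relative to control group (n = 3).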

CYP3A4 = CYP3A4 (Homo sapiens, UniProt P08684); experiment: Inhibition of CYP3A4 expressed in human B-lymphoblastoid cells at 10 uM; assay type: ADME, cell-based
Sequence of CYP3A4 (P08684 whole entry): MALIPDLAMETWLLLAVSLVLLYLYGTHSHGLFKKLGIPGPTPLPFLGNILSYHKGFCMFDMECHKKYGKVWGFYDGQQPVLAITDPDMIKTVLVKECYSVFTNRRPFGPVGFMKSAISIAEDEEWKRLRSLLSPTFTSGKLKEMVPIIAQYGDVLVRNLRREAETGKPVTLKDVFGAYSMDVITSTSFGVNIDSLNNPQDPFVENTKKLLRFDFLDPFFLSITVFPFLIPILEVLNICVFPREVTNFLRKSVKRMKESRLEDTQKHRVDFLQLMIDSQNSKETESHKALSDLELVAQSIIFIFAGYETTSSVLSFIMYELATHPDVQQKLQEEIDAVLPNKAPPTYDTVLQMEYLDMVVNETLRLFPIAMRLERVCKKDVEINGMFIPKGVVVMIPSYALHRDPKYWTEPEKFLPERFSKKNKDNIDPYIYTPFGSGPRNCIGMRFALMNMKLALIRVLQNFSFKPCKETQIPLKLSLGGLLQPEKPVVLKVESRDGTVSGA
Summary of the method: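 Recombinant CYP3A4 (10 nM, from CYP3A4-expressing human B-lymphoblastoid cells) incubated with 100 µM testosterone and 10 µM test compound for 30 min at 37 °C; 6β-hydroxytestosterone formation quantified by HPLC-UV.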

Sequence of Coagulation factor X (P00742 41-179 limits assumed): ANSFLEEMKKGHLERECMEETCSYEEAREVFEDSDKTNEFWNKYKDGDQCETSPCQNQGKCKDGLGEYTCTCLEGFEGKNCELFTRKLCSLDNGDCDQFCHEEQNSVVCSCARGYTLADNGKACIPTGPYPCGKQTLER
Sequence of Coagulation factor X (P00742 235-488 limits assumed): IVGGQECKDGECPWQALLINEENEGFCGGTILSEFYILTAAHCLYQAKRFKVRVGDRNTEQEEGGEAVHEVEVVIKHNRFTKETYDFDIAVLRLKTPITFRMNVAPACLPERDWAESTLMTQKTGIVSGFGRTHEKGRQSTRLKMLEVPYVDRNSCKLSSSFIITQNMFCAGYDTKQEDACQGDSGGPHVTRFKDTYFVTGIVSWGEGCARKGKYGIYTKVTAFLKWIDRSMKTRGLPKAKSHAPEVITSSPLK

SMILES | IC50 (Coagulation factor X) [nM] | pKa [2] | logD (physchem) | inhibition at 10 µM (CYP3A4) [%] | Activity (Plasma [1]) [µM] | Activity (Plasma [3]) [µM] | Ratio (Plasma [4])
Cc1nccn1CCCCC1CCN(C(=O)CCS(=O)(=O)c2ccc3cc(Cl)ccc3c2)CC1 | 300 |  |  |  | >10 |  | 
CCc1nccn1C1CCN(C(=O)CCS(=O)(=O)c2ccc3cc(Cl)ccc3c2)CC1 | 160 |  |  |  | 1 |  | 
CCCc1nccn1C1CCN(C(=O)CCS(=O)(=O)c2ccc3cc(Cl)ccc3c2)CC1 | 230 |  |  |  | 2 |  | 

The remaining compounds from weak to strong by IC50 (Coagulation factor X), led by results:

IC50 (Coagulation factor X) [nM] | pKa [2] | logD (physchem) | inhibition at 10 µM (CYP3A4) [%] | SMILES | Activity (Plasma [1]) [µM] | Activity (Plasma [3]) [µM] | Ratio (Plasma [4])
170 |  |  | 34 | Cc1nccn1C1CCN(C(=O)CCS(=O)(=O)c2ccc3cc(Cl)ccc3c2)CC1 | 0.99 | 3.3 | 1.1
120 | 7.9 | 2 |  | Cc1ncc(C2CCN(C(=O)CCS(=O)(=O)c3ccc4cc(Cl)ccc4c3)CC2)[nH]1 | 2.5 |  | 
54 |  |  | 53 | Cc1nccn1CCN1CCN(C(=O)CCS(=O)(=O)c2ccc3cc(Cl)ccc3c2)CC1 | 0.99 | 2.1 | 1.1
